Data taken from ChEMBL document CHEMBL4354843, “Structure-Based Design of a Potent and Selective Covalent Inhibitor for SRC Kinase That Targets a P-Loop Cysteine” (J Med Chem, 2020).
pIC50: −log10 of the molar value.

Experiments:
[1] = biological target: Ephrin type-B receptor 4 (Homo sapiens) (UniProt P54760); assay: Binding affinity to wild-type human partial length EPHB4 (H585 to G892 residues) expressed in bacterial expression system assessed as residual binding level at 1 uM by Kinomescan method relative to control
Sequence of Ephrin type-B receptor 4 (Homo sapiens) (P54760 whole entry, the tested form may be a part): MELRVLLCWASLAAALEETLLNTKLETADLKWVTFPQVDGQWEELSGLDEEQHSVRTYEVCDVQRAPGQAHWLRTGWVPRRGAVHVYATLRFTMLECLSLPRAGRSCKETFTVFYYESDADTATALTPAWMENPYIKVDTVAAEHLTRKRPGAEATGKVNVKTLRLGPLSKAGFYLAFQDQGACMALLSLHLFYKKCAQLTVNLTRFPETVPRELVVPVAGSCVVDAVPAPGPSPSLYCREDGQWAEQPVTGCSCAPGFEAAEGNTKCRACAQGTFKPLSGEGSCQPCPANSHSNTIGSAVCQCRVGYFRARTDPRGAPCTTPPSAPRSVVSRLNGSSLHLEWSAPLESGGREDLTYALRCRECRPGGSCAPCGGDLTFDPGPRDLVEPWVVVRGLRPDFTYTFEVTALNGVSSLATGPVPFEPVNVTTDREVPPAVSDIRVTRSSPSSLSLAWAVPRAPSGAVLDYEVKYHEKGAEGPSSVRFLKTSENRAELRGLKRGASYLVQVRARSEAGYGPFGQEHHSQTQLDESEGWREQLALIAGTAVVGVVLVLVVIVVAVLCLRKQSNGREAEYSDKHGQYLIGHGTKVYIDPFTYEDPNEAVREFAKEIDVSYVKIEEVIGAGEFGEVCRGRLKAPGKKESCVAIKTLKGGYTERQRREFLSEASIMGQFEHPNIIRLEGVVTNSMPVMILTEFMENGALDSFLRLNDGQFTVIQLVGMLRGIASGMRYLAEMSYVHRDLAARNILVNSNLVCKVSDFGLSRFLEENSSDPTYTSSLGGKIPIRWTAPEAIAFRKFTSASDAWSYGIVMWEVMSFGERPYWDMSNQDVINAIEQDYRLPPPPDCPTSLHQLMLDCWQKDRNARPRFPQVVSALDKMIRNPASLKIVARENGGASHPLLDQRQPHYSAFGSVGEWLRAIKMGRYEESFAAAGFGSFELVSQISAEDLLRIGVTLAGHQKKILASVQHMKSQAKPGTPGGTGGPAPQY

[2] = test system: Serine/threonine-protein kinase B-raf (Homo sapiens), P15056 [V600E]; assay: Binding affinity to human partial length BRAF V600E mutant (S429 to E741 residues) expressed in mammalian expression system assessed as residual binding level at 1 uM by Kinomescan method relative to control
Summary of the method: (§1)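 KinomeScan active site-directed competition binding panel (468 kinases), compound tested at 1 μM. Result expressed as remaining kinase signal versus DMSO control (percent of control).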

[3] = biological target: Hepatocyte growth factor receptor (Homo sapiens) (UniProt P08581); assay: Binding affinity to wild-type human partial length MET (D1010 to S1367 residues) expressed in bacterial expression system assessed as residual binding level at 1 uM by Kinomescan method relative to control
[4] = biological target: Serine/threonine-protein kinase RIO1 (Homo sapiens) (UniProt Q9BRS2); assay: Binding affinity to wild-type human full length RIOK1 (M1 to K568 residues) expressed in bacterial expression system assessed as residual binding level at 1 uM by Kinomescan method relative to control
Summary of the method: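 Active-site-directed competition binding screen across a 468-kinase panel, run with the test compound at 1 μM. The read-out is the kinase signal remaining relative to a DMSO control, reported as a percentage. […]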

[5] = biological target: Myosin-IIIa (Homo sapiens) (UniProt Q8NEV4); assay: Binding affinity to wild-type human partial length MYO3A (M1 to K338 residues) expressed in bacterial expression system assessed as residual binding level at 1 uM by Kinomescan method relative to control
[6] = biological target: Mitogen-activated protein kinase kinase kinase kinase 1 (Homo sapiens) (UniProt Q92918); assay: Binding affinity to wild-type human full length HPK1 (M1 to R799 residues) expressed in bacterial expression system assessed as residual binding level at 1 uM by Kinomescan method relative to control
Sequence of Mitogen-activated protein kinase kinase kinase kinase 1 (Homo sapiens) (Q92918 whole entry, looked up, the tested form may be a part): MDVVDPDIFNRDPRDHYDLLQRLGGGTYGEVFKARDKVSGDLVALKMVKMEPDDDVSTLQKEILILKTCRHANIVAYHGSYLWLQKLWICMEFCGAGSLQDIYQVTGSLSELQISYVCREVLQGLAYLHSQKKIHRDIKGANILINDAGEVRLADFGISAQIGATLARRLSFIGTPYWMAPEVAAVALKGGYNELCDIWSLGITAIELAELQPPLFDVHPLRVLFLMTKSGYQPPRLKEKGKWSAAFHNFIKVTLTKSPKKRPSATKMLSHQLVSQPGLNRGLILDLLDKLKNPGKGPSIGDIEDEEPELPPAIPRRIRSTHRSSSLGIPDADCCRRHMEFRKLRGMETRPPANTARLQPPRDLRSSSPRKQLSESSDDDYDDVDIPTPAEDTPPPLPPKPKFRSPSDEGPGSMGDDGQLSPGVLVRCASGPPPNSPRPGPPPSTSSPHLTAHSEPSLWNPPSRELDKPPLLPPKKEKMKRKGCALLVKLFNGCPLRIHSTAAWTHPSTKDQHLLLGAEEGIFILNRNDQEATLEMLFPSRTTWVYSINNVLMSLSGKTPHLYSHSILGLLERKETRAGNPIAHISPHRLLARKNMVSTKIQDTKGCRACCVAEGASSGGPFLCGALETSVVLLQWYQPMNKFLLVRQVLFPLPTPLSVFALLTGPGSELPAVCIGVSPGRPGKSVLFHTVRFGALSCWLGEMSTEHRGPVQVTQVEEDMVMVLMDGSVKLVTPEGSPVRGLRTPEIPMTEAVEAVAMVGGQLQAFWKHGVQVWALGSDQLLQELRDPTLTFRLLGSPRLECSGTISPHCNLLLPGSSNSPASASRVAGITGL
Summary of the method: (§2)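 Active-site-directed KinomeScan competition binding panel covering 468 kinases, compound tested at 1 μM. Each readout is the kinase signal remaining with compound, expressed as a percentage of the DMSO control. […]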

[7] = biological target: RAC-alpha serine/threonine-protein kinase (Homo sapiens) (UniProt P31749); assay: Binding affinity to wild-type human partial length AKT1 expressed in bacterial expression system assessed as residual binding level at 1 uM by Kinomescan method relative to control
[8] = biological target: Serine/threonine-protein kinase Sgk2 (Homo sapiens) (UniProt Q9HBY8); assay: Binding affinity to wild-type human partial length SGK2 (L54 to C427 residues) expressed in mammalian expression system assessed as residual binding level at 1 uM by Kinomescan method relative to control
[9] = biological target: Serine/threonine-protein kinase DCLK2 (Homo sapiens) (UniProt Q8N568); assay: Binding affinity to wild-type human partial length DCAMKL2 (K273 to V664 residues) expressed in bacterial expression system assessed as residual binding level at 1 uM by Kinomescan method relative to control
[10] = biological target: Dual specificity mitogen-activated protein kinase kinase 3 (Homo sapiens) (UniProt P46734); assay: Binding affinity to wild-type human full length MEK3 (M1 to S318 residues) expressed in mammalian expression system assessed as residual binding level at 1 uM by Kinomescan method relative to control
Summary of the method: (§3)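 KinomeScan, an active site-directed competition binding panel of 468 kinases. The test compound was at 1 μM. The readout is remaining kinase binding as a percentage of the DMSO control. Scores above 35% were treated as weak binding and not listed.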

[11] = test system: NCI-H1975; assay: Antiproliferative activity against human NCI-H1975 cells assessed as reduction in cell viability incubated for 72 hrs by cell-titer glo assay; conditions: NCI-H1975, 72 h
[12] = test system: Mast/stem cell growth factor receptor Kit (Homo sapiens), P10721 [UNDEFINED MUTATION]; assay: Binding affinity to human partial length KIT V559D/V654 double mutant (Y545 to D952 residues) expressed in bacterial expression system assessed as residual binding level at 1 uM by Kinomescan method relative to control; summary of the method: as §1
[13] = test system: Tyrosine-protein kinase ABL1 (Homo sapiens), P00519 [T315I]; assay: Binding affinity to human phosphorylated ABL1 T315I mutant (S229 to K512 residues) expressed in mammalian expression system assessed as residual binding level at 1 uM by Kinomescan method relative to control; summary of the method: as §2
[14] = biological target: Serine/threonine-protein kinase 26 (Homo sapiens) (UniProt Q9P289); assay: Binding affinity to wild-type human full length MST4 (M1 to P416 residues) expressed in mammalian expression system assessed as residual binding level at 1 uM by Kinomescan method relative to control
Sequence of Serine/threonine-protein kinase 26 (Homo sapiens) (Q9P289 2-416 limits assumed): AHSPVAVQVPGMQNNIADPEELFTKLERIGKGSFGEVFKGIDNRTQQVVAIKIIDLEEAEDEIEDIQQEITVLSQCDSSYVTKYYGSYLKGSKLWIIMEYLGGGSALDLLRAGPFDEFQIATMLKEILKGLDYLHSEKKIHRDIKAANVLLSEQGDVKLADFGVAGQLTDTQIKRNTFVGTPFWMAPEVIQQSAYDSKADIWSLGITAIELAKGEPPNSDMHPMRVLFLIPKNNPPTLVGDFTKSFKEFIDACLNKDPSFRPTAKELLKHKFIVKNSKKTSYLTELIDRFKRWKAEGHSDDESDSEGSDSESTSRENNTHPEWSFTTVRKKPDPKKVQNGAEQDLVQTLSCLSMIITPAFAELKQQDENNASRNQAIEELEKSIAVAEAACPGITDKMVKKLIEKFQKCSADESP
Summary of the method: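 Active-site-directed competition binding panel (KinomeScan) covering 468 kinases. Test agent was screened at 1 μM. The read-out is the remaining kinase signal expressed relative to a DMSO control. Scores above 35%, taken as weak binding, were not reported.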

[15] = biological target: Ephrin type-B receptor 2 (Homo sapiens) (UniProt P29323); assay: Binding affinity to wild-type human partial length EPHB2 (I597 to L902 residues) expressed in bacterial expression system assessed as residual binding level at 1 uM by Kinomescan method relative to control
Summary of the method: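 Active-site-directed competition binding panel of 468 kinases (KinomeScan), compound at 1 μM. The read-out is kinase remaining bound, given as a percentage of the DMSO control. […]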

[16] = biological target: Vascular endothelial growth factor receptor 1 (Homo sapiens) (UniProt P17948); assay: Binding affinity to wild-type human partial length FLT1 (R781 to F1239 residues) expressed in bacterial expression system assessed as residual binding level at 1 uM by Kinomescan method relative to control
Sequence of Vascular endothelial growth factor receptor 1 (Homo sapiens) (P17948 whole entry, the tested form may be a part): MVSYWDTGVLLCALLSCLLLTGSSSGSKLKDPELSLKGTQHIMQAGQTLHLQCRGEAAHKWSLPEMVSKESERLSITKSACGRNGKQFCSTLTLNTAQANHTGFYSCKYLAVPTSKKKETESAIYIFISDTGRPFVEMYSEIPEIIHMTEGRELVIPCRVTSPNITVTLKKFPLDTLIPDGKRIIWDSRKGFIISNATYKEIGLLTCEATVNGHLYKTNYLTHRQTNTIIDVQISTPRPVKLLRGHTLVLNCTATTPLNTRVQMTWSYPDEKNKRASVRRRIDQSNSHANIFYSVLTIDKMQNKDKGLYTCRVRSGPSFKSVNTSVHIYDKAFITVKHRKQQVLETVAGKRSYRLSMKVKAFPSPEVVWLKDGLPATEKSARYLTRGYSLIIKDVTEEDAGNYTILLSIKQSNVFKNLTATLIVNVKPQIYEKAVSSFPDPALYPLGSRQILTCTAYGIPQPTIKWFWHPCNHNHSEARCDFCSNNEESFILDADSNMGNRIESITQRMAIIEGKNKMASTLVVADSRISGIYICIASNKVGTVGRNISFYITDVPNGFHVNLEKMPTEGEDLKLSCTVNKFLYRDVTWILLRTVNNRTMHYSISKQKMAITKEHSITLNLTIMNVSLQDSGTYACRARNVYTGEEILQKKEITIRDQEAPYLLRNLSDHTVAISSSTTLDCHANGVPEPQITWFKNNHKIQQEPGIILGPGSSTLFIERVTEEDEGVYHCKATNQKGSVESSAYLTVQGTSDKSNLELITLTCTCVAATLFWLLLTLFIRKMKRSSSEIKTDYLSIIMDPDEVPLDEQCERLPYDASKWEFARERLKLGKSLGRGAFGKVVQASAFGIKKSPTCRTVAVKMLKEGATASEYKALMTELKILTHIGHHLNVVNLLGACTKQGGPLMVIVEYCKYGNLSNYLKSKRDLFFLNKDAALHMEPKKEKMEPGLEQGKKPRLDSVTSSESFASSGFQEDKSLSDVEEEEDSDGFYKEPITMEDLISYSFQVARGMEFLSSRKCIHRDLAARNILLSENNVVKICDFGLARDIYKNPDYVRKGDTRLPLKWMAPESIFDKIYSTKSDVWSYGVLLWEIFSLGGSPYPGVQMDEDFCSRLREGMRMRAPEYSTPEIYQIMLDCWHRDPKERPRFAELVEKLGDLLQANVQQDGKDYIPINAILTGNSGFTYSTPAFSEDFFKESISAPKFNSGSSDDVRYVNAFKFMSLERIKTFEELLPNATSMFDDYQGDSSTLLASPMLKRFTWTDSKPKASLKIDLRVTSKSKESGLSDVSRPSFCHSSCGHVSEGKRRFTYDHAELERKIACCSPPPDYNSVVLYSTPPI

[17] = biological target: Ephrin type-A receptor 1 (Homo sapiens) (UniProt P21709); assay: Binding affinity to wild-type human partial length EPHA1 (V588 to I913 residues) expressed in bacterial expression system assessed as residual binding level at 1 uM by Kinomescan method relative to control
Sequence of Ephrin type-A receptor 1 (Homo sapiens) (P21709 whole entry, the tested form may be a part): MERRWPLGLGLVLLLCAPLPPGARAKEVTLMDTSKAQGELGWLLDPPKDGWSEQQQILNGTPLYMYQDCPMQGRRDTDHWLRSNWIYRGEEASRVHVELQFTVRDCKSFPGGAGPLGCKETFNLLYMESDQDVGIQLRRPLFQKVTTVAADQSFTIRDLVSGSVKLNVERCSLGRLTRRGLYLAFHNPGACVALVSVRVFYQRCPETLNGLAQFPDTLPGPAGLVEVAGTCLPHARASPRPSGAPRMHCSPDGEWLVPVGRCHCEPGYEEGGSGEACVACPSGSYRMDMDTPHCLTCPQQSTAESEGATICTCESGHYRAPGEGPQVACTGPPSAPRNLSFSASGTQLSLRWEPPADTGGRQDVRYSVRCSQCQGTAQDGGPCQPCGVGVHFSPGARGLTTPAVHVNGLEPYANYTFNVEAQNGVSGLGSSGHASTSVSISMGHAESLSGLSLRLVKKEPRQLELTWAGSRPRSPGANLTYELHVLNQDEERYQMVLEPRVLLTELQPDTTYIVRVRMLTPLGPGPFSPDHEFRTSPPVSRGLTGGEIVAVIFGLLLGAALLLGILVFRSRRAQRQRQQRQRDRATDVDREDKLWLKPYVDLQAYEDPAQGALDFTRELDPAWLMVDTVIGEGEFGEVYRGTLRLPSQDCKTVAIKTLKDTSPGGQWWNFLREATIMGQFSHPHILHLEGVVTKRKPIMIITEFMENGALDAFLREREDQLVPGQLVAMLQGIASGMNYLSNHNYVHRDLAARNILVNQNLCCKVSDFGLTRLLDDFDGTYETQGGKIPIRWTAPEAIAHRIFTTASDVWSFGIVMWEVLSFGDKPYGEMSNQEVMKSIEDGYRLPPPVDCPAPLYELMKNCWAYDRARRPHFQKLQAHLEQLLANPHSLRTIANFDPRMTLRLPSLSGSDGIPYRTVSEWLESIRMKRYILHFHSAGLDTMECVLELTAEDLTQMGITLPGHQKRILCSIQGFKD

[18] = biological target: Dual specificity protein kinase CLK4 (Homo sapiens) (UniProt Q9HAZ1); assay: Binding affinity to wild-type human partial length CLK4 (R135 to K481 residues) expressed in bacterial expression system assessed as residual binding level at 1 uM by Kinomescan method relative to control
Sequence of Dual specificity protein kinase CLK4 (Homo sapiens) (Q9HAZ1 whole entry, looked up, the tested form may be a part): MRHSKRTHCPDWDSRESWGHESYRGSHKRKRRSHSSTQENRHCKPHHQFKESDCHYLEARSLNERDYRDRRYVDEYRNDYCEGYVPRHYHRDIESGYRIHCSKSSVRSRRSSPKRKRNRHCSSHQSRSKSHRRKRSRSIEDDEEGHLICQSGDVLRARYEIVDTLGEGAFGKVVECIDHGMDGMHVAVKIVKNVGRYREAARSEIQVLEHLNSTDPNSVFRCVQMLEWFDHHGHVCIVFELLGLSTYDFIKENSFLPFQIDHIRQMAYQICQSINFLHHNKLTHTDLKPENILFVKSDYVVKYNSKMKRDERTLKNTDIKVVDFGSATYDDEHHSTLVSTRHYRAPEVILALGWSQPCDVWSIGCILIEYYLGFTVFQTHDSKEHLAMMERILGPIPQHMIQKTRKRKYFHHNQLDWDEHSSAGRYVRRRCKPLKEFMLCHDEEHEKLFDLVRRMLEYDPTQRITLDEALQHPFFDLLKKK

[19] = biological target: Ribosomal protein S6 kinase alpha-3 (Homo sapiens) (UniProt P51812); assay: Binding affinity to wild-type human partial length C-terminal RSK2 kinase domain 2 (V402 to S715 residues) expressed in mammalian expression system assessed as residual binding level at 1 uM by Kinomescan method relative to control
[20] = biological target: Tyrosine-protein kinase CSK (Homo sapiens) (UniProt P41240); assay: Binding affinity to wild-type human full length CSK (M1 to L450 residues) expressed in bacterial expression system assessed as residual binding level at 1 uM by Kinomescan method relative to control; summary of the method: as §3

C=CC(=O)Nc1ccccc1Nc1nc(Nc2ccc(N3CCN(C)CC3)cc2)ncc1C(=O)Nc1c(C)cccc1Cl
Activity [1]: 100% | Activity [2]: 100% | Activity [3]: 100% | Activity [4]: 100% | Activity [5]: 100% | Activity [6]: 100% | Activity [7]: 89% | Activity [8]: 100% | Activity [9]: 100% | Activity [10]: 69% | pIC50 [11]: 6.52 | Activity [12]: 100% | Activity [13]: 100% | Activity [14]: 85% | Activity [15]: 59% | Activity [16]: 100% | Activity [17]: 100% | Activity [18]: 100% | Activity [19]: 100% | Activity [20]: 1.3%
